Reference: publication PMC2741010 (Biochemistry, 2009)
Residue numbers refer to the chain shown, from its start. Values joined by “and” are separate entries in the source; they are usually repeats but may differ in a detail not shown here. Identical values can stand only once.

What was measured:
Experiment in all cases: 3′-CMP titration followed by 1H-15N HSQC, NMR line shape analysis
RNase A (H48A) = target: T1, RNase A (H48A) (Bos taurus, UniProt P61823, H74A); assay type: binding
T1 sequence (P61823 27-150 H74A): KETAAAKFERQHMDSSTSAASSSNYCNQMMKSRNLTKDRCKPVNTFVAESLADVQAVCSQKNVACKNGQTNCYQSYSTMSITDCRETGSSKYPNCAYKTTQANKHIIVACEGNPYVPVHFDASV

[1] = target: T2, RNase AECP (RNase A with loop 1 from ECP) (Bos taurus, UniProt P61823, DEL40-47/INS50PP/S49L/Y51R); assay type: binding
T2 sequence (P61823 with tags, fused parts or gaps DEL40-47/S49L/INS50PP/Y51R): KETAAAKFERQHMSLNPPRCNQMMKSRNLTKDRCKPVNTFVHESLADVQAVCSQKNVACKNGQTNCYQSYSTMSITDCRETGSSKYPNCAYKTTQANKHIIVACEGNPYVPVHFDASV

WT RNase A = target: T3, WT RNase A (Bos taurus, UniProt P61823); assay type: binding, bovine; details: for koff: global two-state fit of residues, 298 K, pH 6.4
T3 sequence (P61823 27-150): T1 sequence (P61823 27-150 H74A) with A48H
Outline: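 Each point recorded as a 1H-15N sensitivity-enhanced HSQC at 11.7 T, with spectral widths of 1600 Hz (t1) and 7000 Hz (t2). Kd and koff were taken from NMR line-shape fits of backbone amide shift changes.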

Nc1ccn([C@@H]2O[C@H](CO)[C@@H](OP(=O)(O)O)[C@H]2O)c(=O)n1 [3′-CMP, cytidine-3′-monophosphate]
Kd (RNase A (H48A)): 895 ± 50 µM | decrease in koff relative to WT (RNase A (H48A); H48A vs WT RNase A): 10 fold and ~ 10 fold | reduction of binding affinity relative to WT (RNase A (H48A); H48A vs WT RNase A): ~ 12 fold | kon (RNase A (H48A); RNase A H48A mutant, kon determined from koff/Kd): 1.59 × 10^5 ± 2.30 × 10^4 M^−^1s^−^1 | koff (RNase A (H48A); pH 6.4): 142 ± 19 s⁻¹ | Kd [1]: 300 ± 16 µM | kon ([1]; RNase AECP chimera, kon determined from koff/Kd): 3.20 × 10^5 ± 3.45 × 10^4 M^−^1s^−^1 | decrease in koff relative to WT ([1]; RNase AECP vs WT RNase A): 10 fold and ~ 10 fold | reduction of binding affinity relative to WT ([1]; RNase AECP vs WT RNase A): ~ 4 fold | koff ([1]; pH 6.4): 96 ± 9 s⁻¹ | Kd (WT RNase A): 74 ± 2 µM | koff (WT RNase A; WT RNase A): 1155 ± 120 s⁻¹ | kon (WT RNase A; WT RNase A, kon determined from koff/Kd): 1.56 × 10^7 ± 1.67 × 10^6 M^−^1s^−^1 | koff (WT RNase A; pH 6.4, WT RNase A): ~1200 s⁻¹
